# Legend:
# [1] = Inhibition of amyloid beta (1-42) aggregation at 10 uM by thioflavin T based fluorometric assay
# Method in brief: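 Aβ1-42 self-induced aggregation, read by thioflavin T fluorescence, with Aβ1-42 to inhibitor ratio 5/1. Reported as % inhibition. Mean of two independent experiments, each in duplicate. Controls added compound to already-aggregated Aβ after ThT dilution to exclude ThT displacement.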
# [2] = target: Cholinesterase (Homo sapiens, UniProt P06276); assay: Inhibition of human serum BuChE
# Method in brief: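 BuChE purified from human serum; activity read by Ellman's method. IC50 is the inhibitor concentration that cuts enzyme activity by 50%, taken as the mean of two independent measurements each run in duplicate.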
# [3] = target: Acetylcholinesterase (Homo sapiens, UniProt P22303); assay: Inhibition of human serum AChE
# [4] = system: SH-SY5Y; assay: Neurotoxicity in human SH-SY5Y cells assessed as cell viability at 0.1 to 10 uM by MTT assay; format: toxicity, cell-based
# [5] = system: SH-SY5Y; assay: Neuroprotective activity in human SH-SY5Y cells assessed as inhibition of amyloid beta(1-42)-induced neurotoxicity at 1 uM incubated for 3 hrs by MTT assay; format: functional; design: scale not given: the % may be the effect or the level left
# Method in brief: (§1)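 Human neuronal-like SH-SY5Y cells exposed for 3 h to Aβ1–42 pre-aggregated to oligomers, with compound present. Viability read by MTT colorimetric assay. Result expressed as % inhibition of oligomer-induced neurotoxicity, mean ± SD of at least two independent experiments.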
# [6] = system: SH-SY5Y; assay: Neurotoxicity in human SH-SY5Y cells assessed as decrease in cell viability at 1 to 50 uM by MTT assay; format: toxicity, cell-based
# Method in brief: (§2)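 SH-SY5Y human neuronal-like cells treated with compound alone for 24 h, with viability read by colorimetric MTT assay. IC50 is the concentration giving 50% inhibition of neuronal viability. Range tested 1–50 µM.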
# [7] = system: SH-SY5Y; assay: Neurotoxicity in human SH-SY5Y cells assessed as cell viability at 0.1 to 1 uM by MTT assay; format: toxicity, cell-based
# [8] = Neurotoxicity in human SH-SY5Y cells assessed as decrease in cell viability by MTT assay; format: toxicity, cell-based; method in brief: as §2
# [9] = system: SH-SY5Y; assay: Neuroprotective activity in human SH-SY5Y cells assessed as inhibition of amyloid beta(1-42)-induced neurotoxicity at 10 uM incubated for 3 hrs by MTT assay; format: functional; design: scale not given: the % may be the effect or the level left; method in brief: as §1
# Cholinesterase, sequence (P06276 whole entry): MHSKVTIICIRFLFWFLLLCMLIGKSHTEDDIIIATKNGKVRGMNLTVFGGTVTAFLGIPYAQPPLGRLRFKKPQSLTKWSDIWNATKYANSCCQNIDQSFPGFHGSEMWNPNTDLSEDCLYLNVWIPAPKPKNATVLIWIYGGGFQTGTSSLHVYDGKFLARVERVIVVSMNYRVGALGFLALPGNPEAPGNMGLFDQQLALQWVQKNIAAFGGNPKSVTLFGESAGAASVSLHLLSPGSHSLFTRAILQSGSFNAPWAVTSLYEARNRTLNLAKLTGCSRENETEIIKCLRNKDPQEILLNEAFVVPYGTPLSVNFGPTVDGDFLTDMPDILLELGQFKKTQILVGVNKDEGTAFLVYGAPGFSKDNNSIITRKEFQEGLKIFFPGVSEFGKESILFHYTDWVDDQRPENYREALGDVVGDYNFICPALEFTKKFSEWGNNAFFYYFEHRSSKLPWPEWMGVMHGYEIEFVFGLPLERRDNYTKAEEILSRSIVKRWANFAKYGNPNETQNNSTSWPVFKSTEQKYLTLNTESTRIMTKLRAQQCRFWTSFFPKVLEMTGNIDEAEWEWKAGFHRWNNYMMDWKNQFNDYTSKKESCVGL
# Acetylcholinesterase, sequence (P22303 whole entry): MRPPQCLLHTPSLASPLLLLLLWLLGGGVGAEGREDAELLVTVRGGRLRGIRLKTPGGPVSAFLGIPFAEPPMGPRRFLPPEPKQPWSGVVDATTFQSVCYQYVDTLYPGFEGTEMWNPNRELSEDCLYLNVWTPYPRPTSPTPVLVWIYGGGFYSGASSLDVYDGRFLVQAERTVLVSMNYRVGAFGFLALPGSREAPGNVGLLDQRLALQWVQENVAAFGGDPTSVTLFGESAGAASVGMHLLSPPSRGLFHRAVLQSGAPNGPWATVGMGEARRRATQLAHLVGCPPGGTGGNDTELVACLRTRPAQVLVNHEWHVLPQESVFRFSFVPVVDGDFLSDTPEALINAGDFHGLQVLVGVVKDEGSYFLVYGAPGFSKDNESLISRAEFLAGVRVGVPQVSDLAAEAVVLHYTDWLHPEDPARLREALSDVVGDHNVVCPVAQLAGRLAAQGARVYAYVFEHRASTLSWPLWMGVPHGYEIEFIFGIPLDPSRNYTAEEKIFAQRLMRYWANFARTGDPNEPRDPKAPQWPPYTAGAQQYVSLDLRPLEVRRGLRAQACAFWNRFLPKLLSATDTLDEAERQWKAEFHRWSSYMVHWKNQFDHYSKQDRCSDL
Structure (SMILES),inhibition [1] [%],IC50 [2] [µM],IC50 [3] [µM],Activity [4],Activity [5] [%],Activity [6],Activity [7],IC50 [8] [µM],Activity [9] [%]
O=C1C=C(NCCCCCCNCc2nc3ccccc3s2)C(=O)C=C1NCCCCCCNCc1nc2ccccc2s1,18.5,> 10,22,–,–,–,–,–,–
COc1cc(CNCCCNC2=CC(=O)C(NCCCNCc3ccc(O)c(OC)c3)=CC2=O)ccc1O,22,8.24,0.198,Non-toxic,25,Non-toxic,–,–,–
CCN(CCCCCCNC1=CC(=O)C(NCCCCCCN(CC)Cc2ccccc2OC)=CC1=O)Cc1ccccc1OC [MEMOQUIN],–,–,–,–,70,–,Non-toxic,19.4,80
COc1cc(/C=C/C(=O)CC(=O)/C=C/c2ccc(O)c(OC)c2)ccc1O,34.4,–,–,–,–,–,–,–,–
O=C1C=C(NCCCCCCNCc2cc3ccccc3o2)C(=O)C=C1NCCCCCCNCc1cc2ccccc2o1,18.4,84.2,> 10,–,–,–,–,–,–
O=C1C=C(NCCCCCCNCc2ccc(-c3nc4ccccc4s3)cc2)C(=O)C=C1NCCCCCCNCc1ccc(-c2nc3ccccc3s2)cc1,25.7,27.3,0.305,–,–,–,–,–,–
O=C1C=C(NCCCNCc2nc3ccccc3s2)C(=O)C=C1NCCCNCc1nc2ccccc2s1,16.2,> 10,> 10,–,25,Non-toxic,Non-toxic,–,–
O=C1C=C(NCCCNCc2ccc(-c3nc4ccccc4s3)cc2)C(=O)C=C1NCCCNCc1ccc(-c2nc3ccccc3s2)cc1,41.4,35.3,31.4,–,–,–,–,–,–
COc1cc(CNCCCCCCNC2=CC(=O)C(NCCCCCCNCc3ccc(O)c(OC)c3)=CC2=O)ccc1O,50.4,1.6,0.102,–,–,–,–,–,–
O=C1C=C(NCCCNCc2cc3ccccc3o2)C(=O)C=C1NCCCNCc1cc2ccccc2o1,27.2,2.6,21.8,–,25,–,Non-toxic,14.8,–

# From ChEMBL document CHEMBL1770071, “Multitargeted drugs discovery: balancing anti-amyloid and anticholinesterase capacity in a single chemical entity” (Bioorg Med Chem Lett, 2011)
